The subject of one experiment is HeLa. The experiment in a line: Anticancer activity against human HeLa cells assessed as inhibition of cell growth measured after 72 hrs by MTT assay. Format: functional, cell-based. Summed up:
(§1)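 Cells seeded at 3000 exponentially growing cells/well and incubated 12 h at 37 °C. Medium then replaced with fresh medium containing graded compound concentrations for 72 h; 5-FU positive control. MTT (5 mg/mL solution) added for 4 h, formazan dissolved in DMSO, absorbance read at 570 nm (reference 630 nm). Relative percentage inhibition of viable cells calculated; IC50 reported as mean ± standard deviation.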
A general note: Tetrazolium dyes change colour on reduction, which living cells bring about.

The test system of another experiment is MCF7. Put plainly: Anticancer activity against human MCF7 cells assessed as inhibition of cell growth measured after 72 hrs by MTT assay. Format: functional, cell-based. Particulars: MCF7, 72 h. Summed up:
as §1

A further experiment concerns MGC-803. The experiment in a line: Anticancer activity against human MGC-803 cells assessed as inhibition of cell growth measured after 72 hrs by MTT assay. Format: functional, cell-based. Particulars: MGC-803, 72 h. Summed up: as §1
Experiment [1] relates to Human immunodeficiency virus 1. The experiment in a line: Anti-HIV activity against HIV-1 3B infected in human MT4 cells assessed as protection against virus-induced cytopathicity measured after 5 days by MTT assay. Particulars: Human immunodeficiency virus 1, 3B, MT4, 120 h. Format: functional, organism-based.

The structures appear in SMILES notation.

For `C[C@H]1O[C@@H](n2cc(Cl)c(=O)[nH]c2=O)[C@H](O)[C@H]1OCP(=O)(O)O`, the IC50 in the experiment with HeLa, with MCF7 and in the experiment on MGC-803 was above 16 µM each time.

Take `Cc1cn([C@@H]2O[C@H](C)[C@H](OCP(=O)(O)O)[C@H]2O)c(=O)[nH]c1=O`: the half-maximal inhibitory concentration (IC50) in the experiment with HeLa, in the experiment with MCF7 and in the experiment with MGC-803 was above 16 µM each time.

Take `Nc1ncnc2c1ncn2[C@H]1C[C@@H](OCP(=O)(O)O)CO1`: in experiment [1], the EC50 (commonly the concentration giving half of the maximal effect) was 2.5 µM.

Consider `C[C@H]1O[C@@H](n2ccc(N)nc2=O)[C@H](O)[C@H]1OCP(=O)(O)O`, for which the 50% inhibitory concentration (IC50) in the experiment on HeLa, in the experiment with MCF7 and with MGC-803 was above 16 µM each time.

For the molecule `C[C@H]1O[C@@H](n2cc(F)c(N)nc2=O)[C@H](O)[C@H]1OCP(=O)(O)O`, the half-maximal inhibitory concentration (IC50) in the experiment with HeLa, in the experiment on MCF7 and with MGC-803 was above 16 µM each time.

For `C[C@H]1O[C@@H](n2cnc3c(N)ncnc32)[C@H](O)[C@H]1OCP(=O)(O)O`, the half-maximal inhibitory concentration (IC50) in the experiment with HeLa, in the experiment with MCF7 and in the experiment with MGC-803 was above 16 µM throughout.

As to `C[C@H]1O[C@@H](n2cc(F)c(=O)[nH]c2=O)[C@H](O)[C@H]1OCP(=O)(O)O`, the 50% inhibitory concentration (IC50) with HeLa, in the experiment on MCF7 and in the experiment on MGC-803 was above 16 µM each time.

Consider `Cc1cn([C@H]2C[C@@H](OCP(=O)(O)O)CO2)c(=O)[nH]c1=O`, for which the EC50 in experiment [1] turned out to be 6.59 µM.

`C[C@H]1O[C@@H](n2ccc(=O)[nH]c2=O)[C@H](O)[C@H]1OCP(=O)(O)O`: the half-maximal inhibitory concentration (IC50) with HeLa, in the experiment with MCF7 and with MGC-803 was above 16 µM throughout.

The values above are taken from ChEMBL document CHEMBL4837218, “Synthesis and in vitro antitumour activity of 4(R)-methyl-3-O-phosphonomethyl-α-l-threose nucleosides” (Eur J Med Chem, 2021).
